Screens: PubChem BioAssay, several laboratories
Most compounds without a hit are left out; they make up all but 4.9% or so of the library.
NF-kB neuron act = raises NF-kB expression in human neuronal cells. actives 1.6% (n = 190,000). AID 1239. NF-kB reporter expression; hits give high values. fold change at 12.5 µM; in the data active means fold change above about 3.3
APP 5'UTR act = activates APP 5'UTR luciferase reporter; SH-SY5Y APP 5'UTR luciferase reporter, luminescence; zero percent = DMSO vehicle wells; activation, % at 2 µM; actives 1% (n = 190,000); AID 1276;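 active means activation above a set limit, based on mean plus 3 SD of controls, cut at about 140% in these data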
STAT3 act-1 = STAT3 signaling activation | U3A cells, IL-6 STAT3-luciferase reporter, luminescence; 100% = signal with IL-6 EC80 alone | activation (% of control), % at 5.6 µM | actives 0.91% (n = 190,000) | AID 871;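 active means activation above the screen-wide mean of compound activation plus 3 SD, cut at about 130% in these data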;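 further: 0% = background luminescence of wells with medium and substrate only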
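Test system: STAT3-luciferase reporter U3A cells; Detection: reporter luminescence signal; Times: 1 h compound pre-exposure, 6 h IL-6 stimulation, 37 °C; Benchmarks: IL-6-only high control; Also added: IL-6 stimulus at 33 ng/mL final.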
STAT1 inh = reduces IFN-gamma driven STAT1 reporter signal. NIH 3T3 STAT1-luciferase reporter, luminescence. inhibition, % at 5.5 µM. actives 0.35% (n = 200,000). AID 920;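 active means inhibition above a set limit, the mean inhibition across all tested compounds plus 3 SD, cut at about 34% in these data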;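 further: 0% = IFN-gamma with DMSO and 100% = IFN-gamma with 300 µM nifuroxazide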
STAT3 inh-1 = inhibitors of IL-6 induced STAT3 signaling. U3A cells, IL-6 STAT3-luciferase reporter, luminescence; host cell line lacks STAT1. inhibition, % at 5.5 µM. actives 0.89% (n = 190,000);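 active means inhibition above the mean inhibition across all screened compounds plus 3 SD, cut at about 44% in these data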;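 further: 0% = DMSO only wells and 100% = 100 µM nifuroxazide control wells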
STAT1 act-1 = activators of IFN-gamma induced STAT1 signaling; activation (% of control), % at 5.5 µM; actives 2.6% (n = 200,000); AID 932; NIH 3T3 STAT1-luciferase reporter, luminescence; 100% = IFN-gamma alone, no compound;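 active means activation above the screen-wide mean activation plus 3 SD, cut at about 130% in these data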;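 further: raw ratio to IFN-gamma control signal so 100% means no change and 0% no light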
STAT3 inh-2 = confirmation of STAT3 signaling inhibitors; shares compounds with STAT3 inh-1; actives 45% (n = 1,200); inhibition, % at 5.7 µM; U3A cells, IL-6 STAT3 luciferase reporter, luminescence; cell line lacks STAT1;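 active means inhibition above the hit cutoff computed for the primary STAT3 screen, cut at about 44% in these data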;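 further: 0% = IL-6 plus DMSO and 100% = IL-6 plus nifuroxazide control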
NFkB inh STAT3ct = inhibits NF-kappaB, counter-screen to STAT3 inhibitors | shares compounds with STAT3 inh-1 | HEK293T NF-kB luciferase reporter, TNF-alpha induced | inhibition, % at 5.7 µM | actives 36% (n = 1,200);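 active means inhibition above the mean of solvent-only control wells plus 3 SD, cutoff set per campaign, cut at about 13% in these data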;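 further: 0% = TNF-alpha with DMSO and 100% = TNF-alpha with MG high control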
STAT1 inh 2 = STAT1 inhibition in STAT3 inhibitor counter-screen | shares compounds with STAT3 inh-1 | NIH 3T3 STAT1-luciferase reporter, IFN-gamma induced, luminescence | inhibition, % at 5.7 µM | actives 27% (n = 1,200) | AID 1317;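 active means inhibition above the mean plus 3 SD of solvent-only control wells, limit set per screening run, cut at about 16% in these data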;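 further: 0% = DMSO with IFN-gamma and 100% = nifuroxazide control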
STAT3 act-2 = STAT3 activation, confirmation assay; shares compounds with STAT3 act-1; U3A STAT3-luciferase reporter, IL-6 potentiation, luminescence; U3A cells lack STAT1; 100 means same as IL-6 alone; potentiation (% of control), % at 5.7 µM; actives 64% (n = 1,200); AID 1267;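 active means percent activation of the STAT3 luciferase reporter above a set limit taken from the earlier primary screen, cut at about 130% in these data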;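 further: 0% = background signal of medium plus substrate and 100% = median of IL-6 with DMSO wells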
NFkB act STAT3ct = counter-screen for STAT3 activators: NF-kappaB activation. AID 1309. shares compounds with STAT3 act-1. activation (% of control), % at 5.7 µM. human cells, NF-kappaB reporter activation. actives 11% (n = 1,200); in the data active means activation above about 120%;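 further: reporter induced by TNF-alpha stimulation; 100% = median of stimulated DMSO wells and 0% = no signal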
STAT1 act-2 = counter-screen for STAT3 activators: STAT1 activation. NIH 3T3 STAT1-luciferase reporter, IFN-gamma, luminescence. shares compounds with STAT3 act-1. actives 13% (n = 1,200). activation (% of control), % at 5.7 µM;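 active means activation above the solvent-only control well mean plus 3 SD, set per screening run, cut at about 120% in these data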;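 further: 100% = IFN-gamma with DMSO median signal so 100% means no change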
STAT1 activ conf = confirmation of STAT1 signaling activators; shares compounds with STAT1 act-1; NIH 3T3 STAT1-luciferase reporter, IFN-gamma potentiation, luminescence; 100% = IFN-gamma EC80 alone, no compound; activation (% of control), % at 5.7 µM; actives 97% (n = 1,200);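 active means activation above a set limit carried over from the earlier primary STAT1 screen, cut at about 140% in these data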;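 further: simple ratio to median IFN-gamma plus DMSO wells so 0% means no light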
NFkB act = NF-kappaB activation in STAT1 activator counter-screen; shares compounds with STAT1 act-1; AID 1306; HEK293T NF-kB luciferase reporter, TNF-alpha stimulated, luminescence; 100% = TNF-alpha with vehicle only; activation (% of control), % at 5.7 µM; actives 43% (n = 1,200);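 active means activation above the mean of solvent-only control wells plus 3 SD, set per campaign, cut at about 130% in these data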;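 further: TNF-alpha given at a submaximal dose yielding about 80% of full reporter signal; values are well signal over median control so 100% means no change and 0% no light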
STAT3 act STAT1c = activates human STAT3, counter-screen to STAT1 activators | shares compounds with STAT1 act-1 | U3A cells STAT3-luciferase reporter, IL-6, luminescence; cells lack STAT1; 100 = IL-6 alone, no compound effect | activation (% of control), % at 5.7 µM | actives 46% (n = 1,200) | AID 1316;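 active means activation above the solvent-only control well mean plus 3 SD, set per plate batch, cut at about 110% in these data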;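 further: 0% = no luminescence and 100% = median IL-6 plus DMSO wells; higher means more STAT3 reporter activation so hits are non-selective activators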
Active calls of the source: *; · = no result shown.

SMILES	NF-kB neuron act	APP 5'UTR act	STAT3 act-1	STAT1 inh	STAT3 inh-1	STAT1 act-1	STAT3 act-2	NFkB act STAT3ct	STAT1 act-2	others
Cc1ccc(-c2nc3cc(NC(=O)C(C)C)ccc3o2)cc1C	0.98	160*	50	-106	61*	195*	·	·	·	STAT3 inh-2=14;NFkB inh STAT3ct=-32;STAT1 inh 2=-203;STAT1 activ conf=272*;NFkB act=93;STAT3 act STAT1c=73
CC1CCN(C(=O)CCc2ccc(S(=O)(=O)NC(C)C)cc2)CC1	0.99	7	102	-2	-1	102	·	·	·
N#CC1=C(N)Oc2c(ccc3ccccc23)C1c1ccsc1 (stereo not drawn)	1.5	57	138*	-19	-47	117	106	115	110
COc1cc(OC)c(OC)cc1/C=C1\CCC(C2CCCC2)C1=O (stereo not drawn)	1.3	8	102	8	-1	91	·	·	·
O=C(Cc1cscn1)c1ccc(O)cc1O	1.2	1	146*	-3	-49	103	100	100	104
COc1ccc2[nH]c3c(c2c1)CCn1c-3nc2ccccc2c1=O	5.5*	184*	61	-55	51*	153*	·	·	·	STAT3 inh-2=14;NFkB inh STAT3ct=-32;STAT1 inh 2=-178;STAT1 activ conf=298*;NFkB act=116;STAT3 act STAT1c=93
Cc1ccc(C(=O)c2oc3ccccc3c2N)cc1	2.5	48	143*	-27	-50	117	119	118	113
O=[N+]([O-])c1ccc(S(=O)(=O)N2CCN(Cc3c[nH]c4ccccc34)CC2)cc1	0.97	·	152*	14	-62	93	155*	105	100
Cc1nc2ccc([N+](=O)[O-])cc2[nH]1	0.95	47	100	4	2	95	·	·	·
NS(=O)(=O)c1ccc(NC(=S)NCc2ccco2)cc1	1.1	8	136*	4	-38	94	123	98	98
CCC(C)NC(=S)N1CCN(C)CC1 (stereo not drawn)	1.1	-1	99	6	4	94	·	·	·
Cc1cc(C(=O)N2CCc3c([nH]c4ccccc34)C2c2cccc(Cl)c2)nn1C (stereo not drawn)	0.8	-6	153*	1	-53	99	202*	112	122*
CCCC(=O)Nc1ccc(C(=O)Nc2ccc([N+](=O)[O-])cc2OC)cc1	0.92	-7	83	-4	25	101	·	·	·
Cc1ccc(-c2nc3cc(NC(=O)C(C)C)ccc3o2)cc1	2.9	147*	63	-95	45*	188*	·	·	·	STAT3 inh-2=-1;NFkB inh STAT3ct=-38;STAT1 inh 2=-216;STAT1 activ conf=321*;NFkB act=126;STAT3 act STAT1c=104
S=C1NC2(CCCCC2)Nc2ccccc21	0.98	-18	138*	9	-42	90	121	96	92
O=C(COc1ccc(Cc2ccccc2)cc1)c1ccc(F)cc1	0.97	27	98	4	3	96	·	·	·
O=c1[nH]ncc(N2CCN(Cc3ccccc3)CC2)c1Cl	1.5	-11	102	3	0	96	·	·	·
COc1ccc2c(=O)c(-c3ccc4c(c3)OCO4)coc2c1	4.3*	192*	52	-70	55*	164*	·	·	·	STAT3 inh-2=26;NFkB inh STAT3ct=-12;STAT1 inh 2=-104;STAT1 activ conf=217*;NFkB act=97;STAT3 act STAT1c=80
COc1ccc2c(c1)CCc1c(C(=O)NCCN3CCOCC3)noc1-2	1.1	-18	97	9	10	92	·	·	·
CC1=C([N+](=O)[O-])C(c2cccc(Br)c2)C2=C(N1)c1ccccc1C2=O (stereo not drawn)	4.5*	-86	175*	-12	-76	111	149*	149*	110
Nc1cc2c(cc1O)CCCC2	0.91	17	137*	-7	-35	104	183*	118	147*
CCOc1ccc(-n2c(N)c(-c3nc4ccccc4[nH]3)sc2=S)cc1	0.72	22	90	1	17	99	·	·	·
Cc1csc(NC(=O)C2COc3ccccc3O2)n1 (stereo not drawn)	2.8	149*	53	-57	57*	160*	·	·	·	STAT3 inh-2=36;NFkB inh STAT3ct=-21;STAT1 inh 2=-96;STAT1 activ conf=198*;NFkB act=105;STAT3 act STAT1c=78
CONC(=O)C1CCN(C(=O)OCc2ccccc2)CC1	1.2	15	90	-18	17	116	·	·	·
COc1ccccc1C(=O)/C=C/c1ccc(N2CCCCC2)c([N+](=O)[O-])c1	3	26	101	-18	2	116	·	·	·
COc1ccc(-c2csc(N3C(=N)SCC3=O)n2)cc1	4.9*	74	62	-72	50*	164*	·	·	·	STAT3 inh-2=-14;NFkB inh STAT3ct=-37;STAT1 inh 2=-191;STAT1 activ conf=294*;NFkB act=104;STAT3 act STAT1c=112*
COc1ccccc1-c1n[nH]c(=S)n1-c1ccccc1	1.3	4	137*	2	-38	98	104	104	105
COc1cccc(NC(=O)CSc2nc3c([nH]c4ccccc43)c(=O)n2C)c1	1	-15	139*	23	-32	79	124	100	90
